TbMetRS inhib – blocks T. brucei methionyl-tRNA synthetase activity | hit rate 0.4% among 360,000 | inhibition, % at 11.9 µM | purified T. brucei MetRS, ATP depletion, Kinase-Glo luminescence;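 active = inhibition above a per-plate cutoff of the control wells' mean inhibition plus 3 SD, cut at about 5.5% in these data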;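 note: 0% = DMSO wells median and 100% = median of wells with control inhibitor compound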
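Test system – parasite MetRS enzyme · Reagent – substrates ATP, L-methionine and bulk Escherichia coli tRNA · Doses – 11.9 µM compound single dose, 0.9% DMSO · Times – 15 min enzyme-compound preincubation, 2 h reaction, 10 min detection, 25 °C · Signal – Kinase-Glo luminescence, ATP depletion format · Controls – DMSO-only wells as low control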
Rin1 Abl inh – human Rin1-Abl interaction inhibition; inhibition, % at 7.35 µM; P00519+Q13671; TR-FRET Rin1/Abl binding, biochemical; hit rate 0.4% among 360,000; in the data active = inhibition above about 5%, passing the limit was not always enough
Target sequence (P00519 whole entry, looked up): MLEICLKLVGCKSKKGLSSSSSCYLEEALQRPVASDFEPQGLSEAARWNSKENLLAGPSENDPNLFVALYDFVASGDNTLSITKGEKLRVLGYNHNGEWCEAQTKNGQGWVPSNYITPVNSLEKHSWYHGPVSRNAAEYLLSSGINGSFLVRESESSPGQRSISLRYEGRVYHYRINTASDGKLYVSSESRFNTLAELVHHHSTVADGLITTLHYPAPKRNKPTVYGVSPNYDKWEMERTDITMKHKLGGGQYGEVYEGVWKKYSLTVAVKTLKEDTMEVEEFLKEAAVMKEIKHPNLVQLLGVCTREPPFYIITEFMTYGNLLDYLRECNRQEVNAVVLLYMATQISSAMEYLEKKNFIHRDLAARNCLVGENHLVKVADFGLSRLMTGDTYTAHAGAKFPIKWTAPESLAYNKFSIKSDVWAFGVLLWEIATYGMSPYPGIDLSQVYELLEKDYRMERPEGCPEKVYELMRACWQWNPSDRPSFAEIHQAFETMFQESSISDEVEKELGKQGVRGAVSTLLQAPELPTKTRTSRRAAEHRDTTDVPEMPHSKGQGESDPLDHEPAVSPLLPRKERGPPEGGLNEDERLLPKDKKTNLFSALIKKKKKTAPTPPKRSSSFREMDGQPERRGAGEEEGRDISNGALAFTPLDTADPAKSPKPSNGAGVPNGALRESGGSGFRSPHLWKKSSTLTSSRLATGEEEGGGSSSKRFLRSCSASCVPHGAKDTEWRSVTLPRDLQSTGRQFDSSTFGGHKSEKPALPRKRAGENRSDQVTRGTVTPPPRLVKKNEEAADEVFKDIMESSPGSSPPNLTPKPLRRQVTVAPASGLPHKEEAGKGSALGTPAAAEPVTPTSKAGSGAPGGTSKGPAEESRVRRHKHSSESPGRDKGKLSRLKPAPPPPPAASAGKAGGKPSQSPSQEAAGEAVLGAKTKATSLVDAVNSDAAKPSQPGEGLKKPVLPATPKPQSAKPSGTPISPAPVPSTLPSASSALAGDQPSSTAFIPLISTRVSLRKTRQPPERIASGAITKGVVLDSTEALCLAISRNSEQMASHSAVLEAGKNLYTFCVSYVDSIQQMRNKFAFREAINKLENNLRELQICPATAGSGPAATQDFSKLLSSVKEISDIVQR
Target sequence (Q13671 whole entry, looked up): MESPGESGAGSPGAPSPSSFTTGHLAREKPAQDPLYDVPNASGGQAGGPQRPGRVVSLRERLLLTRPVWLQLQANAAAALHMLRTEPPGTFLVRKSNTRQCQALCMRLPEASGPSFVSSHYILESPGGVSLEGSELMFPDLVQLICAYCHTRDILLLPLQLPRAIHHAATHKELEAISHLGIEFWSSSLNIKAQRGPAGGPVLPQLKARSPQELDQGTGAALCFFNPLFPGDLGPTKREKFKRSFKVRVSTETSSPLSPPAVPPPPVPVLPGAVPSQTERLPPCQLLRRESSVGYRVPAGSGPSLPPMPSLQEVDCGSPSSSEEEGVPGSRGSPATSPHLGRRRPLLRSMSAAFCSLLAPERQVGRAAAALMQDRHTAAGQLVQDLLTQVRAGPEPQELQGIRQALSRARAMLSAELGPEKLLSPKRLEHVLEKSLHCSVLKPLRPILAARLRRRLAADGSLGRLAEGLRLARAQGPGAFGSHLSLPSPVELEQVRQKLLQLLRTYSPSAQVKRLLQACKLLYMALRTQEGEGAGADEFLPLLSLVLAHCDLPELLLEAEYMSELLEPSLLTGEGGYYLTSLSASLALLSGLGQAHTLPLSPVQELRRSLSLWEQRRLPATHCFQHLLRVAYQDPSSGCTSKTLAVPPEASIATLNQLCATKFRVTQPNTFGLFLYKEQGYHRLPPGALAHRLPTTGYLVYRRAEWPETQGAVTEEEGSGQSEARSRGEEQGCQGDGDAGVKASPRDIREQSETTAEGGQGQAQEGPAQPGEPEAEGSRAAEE
SKN-1 block – C. elegans SKN-1 inhibition; hit rate 0.49% among 360,000; C. elegans VP596 Pgst-4::GFP/RFP ratio, acrylamide-induced, 24 h; inhibition, % at 21.8 µM;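 active = interference check ratio from 0.5 to 1.5 plus GFP to RFP signal ratio inhibition reaching or exceeding a fixed threshold, cut at about 30% in these data, passing the limit was not always enough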
MT1-MMP act inh – inhibitors of human MT1-MMP activation; hit rate 0.061% among 360,000; GFP/RFP ratio change, % at 20 µM; HT1080 RFP-PRO-GFP cells, GFP/RFP ratio fluorescence, overnight; percent of plate control window, DMSO zero; P50281;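 active = GFP/RFP ratio change of at least 30% with cell ATP level not reduced by more than half and red fluorescence within 50% of control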
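Assay system – RFP-PRO-GFP reporter HT1080 cells · Compound dosing – single dose of 20 µM compound, 1% DMSO final · Incubation – overnight compound exposure at 37 °C · Measure – GFP/RFP fluorescence ratio · Benchmarks – DMSO wells and RFP-L50D-GFP cells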
Arr AP2 block – human beta-arrestin and AP2 interaction inhibition | FITC-arrestin peptide / GST-AP2 beads, flow cytometry; AP2 beta2 appendage carries R879A mutation | inhibition, % at 10 µM | hit rate 0.31% among 340,000 | AID 504490;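 active = inhibition above a set limit, near 3 SD of compounds lacking own fluorescence, cut at about 54% in these data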;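 note: plate controls were DMSO wells for no effect and 5 µM unlabelled arrestin peptide for full effect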
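System: GST-AP2 R879A glutathione beads | Also added: FITC-arrestin peptide, 50 nM | Times: 12 min plus 1 h, RT | Signal: Bead flow cytometry, FITC channel | Buffer or medium: PBS with 0.05% Tween 20 and 0.1% BSA | Read-out basis: Percent drop in bead-associated FITC signal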
Rin1 Abl conf – confirmation of inhibitors of human Rin1-Abl interaction. shares compounds with Rin1 Abl inh. TR-FRET Rin1-Abl binding, purified proteins. inhibition, % at 7.35 µM. hit rate 49% among 1,300. AID 602124
GFP quencher – quenches GFP fluorescence, counter-screen for Rin1-Abl inhibitors; hit rate 8.5% among 1,300; inhibition, % at 6.75 µM; inhibitors/quenchers counterscreen; shares compounds with Rin1 Abl inh;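 note: ABL1-eGFP fusion protein alone without its partner RIN1-SBP; 0% = protein with vehicle and 100% = wells lacking protein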
* marks the source's active call; other numbers are inactive results. Shown are actives, neighbours in structure and some others; about 1.6% of the full set was active somewhere. Cut-off read from the data, not from the text of the source, unless noted: active = inhibition above about 6.5%; inactive = the rest.

Screening CC(C)(C)S(=O)N1Cc2cc(C(=O)NCC(F)(F)F)nc(-c3cccc(-c4cccc(F)c4)c3)c2[C@@H]1CCO (stereo not given in full) returned TbMetRS inhib -0.1, Rin1 Abl inh 2.2, SKN-1 block 14.8 and MT1-MMP act inh -10.0.
Screening CN1CC2(C)OC(=O)C(Cl)=C2CC1c1ccccc1 (stereo not given) returned TbMetRS inhib 0.3, Rin1 Abl inh 6.2*, SKN-1 block 14.0, MT1-MMP act inh -1.6, Arr AP2 block 2.1, Rin1 Abl conf 0.3 and GFP quencher -2.4.
Screening Clc1ccc(N/N=C/c2cccnc2)cc1 returned TbMetRS inhib -0.7, Rin1 Abl inh -4.1, SKN-1 block 8.0, MT1-MMP act inh -0.2 and Arr AP2 block 22.0.
For Cc1ccc(S(=O)(=O)Nc2cccc3c2O[C@H](CN(C)Cc2ccc(-c4ccccc4)cc2)[C@@H](C)CN([C@H](C)CO)C3=O)cc1 the results were TbMetRS inhib 0.4, Rin1 Abl inh 10.3*, SKN-1 block -26.9, MT1-MMP act inh -3.4, Arr AP2 block 20.9, Rin1 Abl conf 9.7* and GFP quencher -0.1.
Screening O=c1c2ccccc2sn1-c1ccc(S(=O)(=O)N2CCCCC2)cc1 returned TbMetRS inhib 0.4, Rin1 Abl inh 0.6, SKN-1 block 11.8, MT1-MMP act inh 8.2 and Arr AP2 block 8.1.
`O=C(Nc1nccs1)c1ccc(-c2ccc([N+](=O)[O-])cc2)o1` gave TbMetRS inhib 0.9, Rin1 Abl inh -0.9, SKN-1 block 30.0, MT1-MMP act inh -4.4 and Arr AP2 block -0.2.
For Cc1cc(OCC(=O)OCC(=O)Nc2cc(S(=O)(=O)N3CCOCC3)ccc2Cl)ccc1Cl the results were TbMetRS inhib -0.2, Rin1 Abl inh -0.1, SKN-1 block -9.8, MT1-MMP act inh 0.7 and Arr AP2 block -0.9.
For Cc1cc(=O)n(C2CCS(=O)(=O)C2)[nH]1 (stereo not given) the results were TbMetRS inhib 1.0, Rin1 Abl inh 11.7*, SKN-1 block 12.3, MT1-MMP act inh 5.6, Arr AP2 block -3.3, Rin1 Abl conf 0.2 and GFP quencher -0.9.
`CC(=O)Nc1ccc(CNc2nc(NCC3CC3)nc3ccsc23)cc1` gave TbMetRS inhib 0.5, Rin1 Abl inh 7.2*, SKN-1 block 6.6, MT1-MMP act inh 2.2, Rin1 Abl conf 4.8 and GFP quencher -1.4.
CCCc1cc(=O)oc2cc(C)cc(OCC(=O)N3C[C@H]4C[C@@H](C3)c3cccc(=O)n3C4)c12 was read as TbMetRS inhib -1.2, Rin1 Abl inh -0.5, SKN-1 block 5.7 and MT1-MMP act inh 3.2.
For O=c1[nH]c(CSc2ccccn2)nc2c1oc1ccccc12 the results were TbMetRS inhib 0.7, Rin1 Abl inh 9.9*, SKN-1 block 3.2, MT1-MMP act inh 3.6, Arr AP2 block 33.2, Rin1 Abl conf -4.5 and GFP quencher 0.9.
For CC(C)NC(=O)C1(C)CN(S(C)(=O)=O)CC(=O)N1Cc1cccs1 (stereo not given) the results were TbMetRS inhib -0.3, SKN-1 block 9.9 and MT1-MMP act inh 2.1.
`CC(=O)Nc1cccc(-c2ccnc3c2CC(C)(C(=O)NCc2ccc(N(C)C)cc2)O3)c1` (stereo not given) gave TbMetRS inhib -0.6, Rin1 Abl inh 6.7*, SKN-1 block 10.6, MT1-MMP act inh 5.2, Rin1 Abl conf 5.8 and GFP quencher -2.1.
Cc1ccc(C)c(NC(=O)C2C3C=CC(O3)C2C(=O)O)c1 (stereo not given) was read as TbMetRS inhib -0.7, Rin1 Abl inh 7.6*, SKN-1 block -3.6, MT1-MMP act inh -1.9, Arr AP2 block 10.3, Rin1 Abl conf 0.5 and GFP quencher 0.1.
`COc1ccccc1/C=C/CN1CCC(Oc2ccc(C(=O)N3CCCCC3)cc2)CC1` gave TbMetRS inhib -0.7, Rin1 Abl inh 10.4*, SKN-1 block 3.6, MT1-MMP act inh 0.1, Arr AP2 block 36.5, Rin1 Abl conf 8.4* and GFP quencher -1.2.
`COc1cc(C=c2c3ccccc3n3c2cc(-c2ccccc2)[n+]3C)cc(OC)c1OC` gave TbMetRS inhib -0.1, Rin1 Abl inh 14.3*, SKN-1 block 70.0, MT1-MMP act inh 58.2, Arr AP2 block 1.9, Rin1 Abl conf -4.2 and GFP quencher 3.1.
Screening CC(C)CN1C(=O)NC(NS(=O)(=O)c2ccc(N)cc2)(C(F)(F)F)C1=O (stereo not given) returned TbMetRS inhib -0.3, Rin1 Abl inh 6.7*, SKN-1 block 1.7, MT1-MMP act inh 1.5, Arr AP2 block -13.4, Rin1 Abl conf -0.1 and GFP quencher 0.1.
`N#CCC(=O)Nc1ccc(C(=O)NCCC(c2ccccc2)c2ccccc2)cc1` gave TbMetRS inhib -0.3, Rin1 Abl inh 2.9, SKN-1 block -3.8, MT1-MMP act inh 2.2 and Arr AP2 block 10.4.
Cc1cc(NC(=O)COC(=O)CCS(=O)(=O)c2ccc(Cl)cc2)no1 was read as TbMetRS inhib 0.0, Rin1 Abl inh 2.1, SKN-1 block 4.6, MT1-MMP act inh 0.9 and Arr AP2 block 7.1.
Screening Cc1cnc(NC(=O)C(C)N2CCN(C)CC2)s1 (stereo not given) returned TbMetRS inhib 0.2, Rin1 Abl inh 6.7*, SKN-1 block 3.0, MT1-MMP act inh -0.7, Arr AP2 block 0.2, Rin1 Abl conf 1.1 and GFP quencher -1.1.
`Cc1cccc(C)c1NC(=O)C1c2ccccc2OCC(=O)N1C1CC1` (stereo not given) gave TbMetRS inhib 0.5, SKN-1 block 3.2 and MT1-MMP act inh 4.3.
`CCCOc1ccccc1C(=O)N1CCNC(=O)C1CC(=O)OC(C)C` (stereo not given) gave TbMetRS inhib 0.6, Rin1 Abl inh 0.5, SKN-1 block 10.2, MT1-MMP act inh -0.7 and Arr AP2 block 7.1.
Screening COc1ccc(S(=O)(=O)N2CCC(C(=O)N[C@H](C(=O)NCc3ccccc3)C(C)C)CC2)cc1 returned TbMetRS inhib 0.8, Rin1 Abl inh 1.8, SKN-1 block 5.8 and MT1-MMP act inh 4.1.
Screening CC1(C(=O)Nc2ccc3c(c2)OCO3)Cc2c(-c3cccc(C(N)=O)c3)ccnc2O1 (stereo not given) returned TbMetRS inhib 0.5, Rin1 Abl inh 8.8*, SKN-1 block -3.4, MT1-MMP act inh 15.2, Rin1 Abl conf 7.8* and GFP quencher -1.9.
Screening COc1ccc(/C=C2/C(=O)N(c3c(F)c(F)c(F)c(F)c3F)N=C2C)cc1 returned TbMetRS inhib -0.1, Rin1 Abl inh -3.1, SKN-1 block 9.5, MT1-MMP act inh -2.2 and Arr AP2 block 10.4.

Source: PubChem BioAssay (several laboratories)
